In the library only some 3.8% were active in any assay of this set; here they are far more common.
CHO parental Ca: counter-screen for OX1R antagonists: effect in parental CHO cells | parental CHO-K1, ATP-induced calcium, Fluo-8 fluorescence | inhibition, % at 5.6 µM | 330,000 tested, 0.63% active | AID 463079;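 active = inhibition above that plate's mean sample inhibition plus 3 SD, cut at about 26% in these data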;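 also: 0% = ATP-challenged DMSO wells and 100% = DMSO wells without ATP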
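Assay system – parental CHO cells · Reagent – ATP stimulus · Detection – intracellular calcium via Fluo-8 no-wash fluorescent dye · Evaluation – percent inhibition of ATP-evoked calcium rise, normalized to controls · Controls – ATP wells versus no-ATP DMSO wells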
GPR7 antag: blocks human GPR7 receptor signaling | P48145 | GPR7-expressing cells, fluorescence antagonist assay | inhibition, % at 4.4 µM | 290,000 tested, 1.1% active | AID 1861; in the data active = inhibition above about 16%, passing the limit was not always enough;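 also: cells stimulated with the agonist NPW; 0% = agonist with vehicle and 100% = vehicle without agonist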
OX1R antag-1: antagonists of human orexin 1 receptor. O43613. CHO/OX1R cells, Fluo-8 calcium fluorescence, orexin A. inhibition, % at 5 µM. 330,000 tested, 0.43% active;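 active = inhibition above its plate's threshold, mean inhibition of all tested compounds on the plate plus 3 SD, cut at about 37% in these data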;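 also: 0% = orexin A challenge wells and 100% = SB-334867-A antagonist wells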
Target sequence (O43613 whole entry, looked up): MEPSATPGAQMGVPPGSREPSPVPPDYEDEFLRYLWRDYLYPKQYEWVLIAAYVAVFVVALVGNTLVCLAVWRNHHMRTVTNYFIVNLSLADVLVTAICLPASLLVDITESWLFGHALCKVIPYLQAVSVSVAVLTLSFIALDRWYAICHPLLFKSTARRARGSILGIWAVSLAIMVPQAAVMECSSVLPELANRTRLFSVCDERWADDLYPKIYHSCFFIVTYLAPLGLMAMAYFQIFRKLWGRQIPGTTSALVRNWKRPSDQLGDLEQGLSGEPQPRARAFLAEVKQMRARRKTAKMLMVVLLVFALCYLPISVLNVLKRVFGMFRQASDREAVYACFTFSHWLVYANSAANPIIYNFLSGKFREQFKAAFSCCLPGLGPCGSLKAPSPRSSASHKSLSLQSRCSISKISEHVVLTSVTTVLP
OX1R antag-2: antagonists of human orexin 1 receptor (OX1R); 330,000 tested, 1.8% active; inhibition, % at 6.6 µM; OX1R-expressing cells, FRET antagonist read-out; in the data active = inhibition mostly above about 38%, no sharp cut-off; inactive = mostly below about 40%;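 also: 0% = agonist challenge alone and 100% = reference antagonist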
MPTP inh: inhibitors of mitochondrial permeability transition pore; 360,000 tested, 1.4% active; AID 602449; inhibition, % at 10 µM; isolated mouse mitochondria, Ca2+ swelling absorbance, 30 min;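 active = inhibition of 50% or more, scaled per plate between neutral and stimulator controls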;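 also: 0% = DMSO wells given calcium and 100% = 1 mM EGTA wells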
GPR7 antag conf: human GPR7 antagonism, confirmation assay. GPR7-expressing cells, calcium fluorescence antagonist mode. shares compounds with GPR7 antag. 2,400 tested, 52% active. inhibition, % at 4.4 µM; in the data active = inhibition above about 24%;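 also: stimulated with the GPR7 agonist NPW; 0% = agonist plus vehicle and 100% = vehicle alone without agonist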
MCHR1 antagonist: MCHR1 (human) antagonism in GPR7 counter-screen. MCHR1-expressing cells, fluorescence antagonist assay. shares compounds with GPR7 antag. 2,400 tested, 62% active. AID 2148. inhibition, % at 4.4 µM; in the data active = inhibition above about 22%;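 also: 0% = vehicle with agonist and 100% = vehicle without agonist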
* marks the source's active call; other numbers are inactive results; / = no result shown.

SMILES | CHO parental Ca | GPR7 antag | OX1R antag-1 | OX1R antag-2 | MPTP inh | GPR7 antag conf | MCHR1 antagonist
CCOC(=O)C1CCN(c2ncnc3c2nnn3Cc2ccccc2Cl)CC1 | -20.1 | 21.6* | -15.2 | 26.3 | 0.4 | 26.5* | 28.6*
CCc1ccc[n+](-c2[nH]c(=O)sc2/C=N/N=C(\[O-])c2cccnc2)c1 | -12.0 | -6.3 | -11.1 | 32.2 | -1.4 | / | /
Cc1cc(NC(=O)CCC(=O)N(CC(=O)NCC2CCCO2)c2ccc(C)c(C)c2)no1 (configuration not stated) | -6.0 | 1.1 | -1.9 | 3.4 | 0.8 | / | /
O=C(CSc1nnc(-c2c[nH]c3ccccc23)n1C1CC1)NC1CCS(=O)(=O)C1 (configuration not stated) | / | / | / | / | -0.6 | / | /
CC(C)CC(=O)N1CCN(c2ccc([N+](=O)[O-])c(NCc3ccccc3)c2)CC1 | -31.5 | 36.4* | -25.4 | 16.4 | 17.7 | 25.6* | 45.0*
CCC(=O)c1ccc(OCC(=O)NCCC2=CCCCC2)c(OC)c1 | -27.3 | 24.0* | -29.4 | 7.7 | -0.6 | 3.9 | 3.7
Cc1ccc(OC(C)C(=O)Nc2ccncc2)cc1C (configuration not stated) | 3.4 | -6.1 | 6.1 | 5.7 | 48.2 | / | /
CC(C)(C)NC(=O)CN(CCN1CCOCC1)C(=O)CNS(=O)(=O)c1ccccc1 | 5.0 | 0.5 | 0.0 | 13.5 | 0.5 | / | /
O=C(c1ccccc1F)N1CCN(c2ccc([N+](=O)[O-])c3ncccc23)CC1 | -13.5 | -2.4 | 12.1 | 22.3 | 0.7 | / | /
COc1cc2sc3ccc(-c4ccc(CN5CCOCC5)cc4)cc3c(=O)c2cc1OC | -24.8 | / | -23.2 | 38.5 | 0.5 | / | /
CC(=O)C[C@H](O)CC(=O)[C@H]1OC(=O)CCCCCCCCc2ccccc21 | -0.9 | / | -1.6 | -2.1 | 3.6 | / | /
C=CC[C@@H](CC(=O)N(CCO)Cc1ccccc1)C(=O)NCCOC(=O)[C@H](CC=C)CC(=O)OC(C)(C)C | -12.4 | / | -19.7 | 10.3 | -0.2 | / | /
O=C(Nc1ccc(F)cc1F)NC1CCN(S(=O)(=O)c2ccc(F)cc2)CC1 | -9.4 | 37.0* | -6.5 | 4.9 | -0.9 | 18.0 | 6.1
COC(=O)c1ccc(/C=C(/NC(=O)c2ccccc2)C(=O)N2CCOCC2)cc1 | 2.2 | -12.1 | -5.2 | 8.3 | -0.7 | / | /
CC(C(=O)N1CCCc2ccccc21)N1C(=O)c2ccccc2C1=O (configuration not stated) | -15.8 | -4.8 | -11.6 | 15.6 | -0.9 | / | /
CN1CCN(C2=Nc3cc(F)ccc3Cc3ccccc32)CC1 | -18.6 | 0.1 | -15.7 | 18.1 | / | / | /
COc1ccc(NC(=O)C(OC(=O)c2cnccn2)c2ccccc2)cc1Cl (configuration not stated) | -11.3 | 31.6* | -12.4 | 23.5 | 1.2 | 18.8 | 20.0
O=C(Nc1ccc(S(=O)(=O)N2CCCCC2)cc1)c1ccc(CN2CCc3ccccc3C2)cc1 | 46.9* | 25.2* | -9.9 | 16.2 | 2.9 | 48.8* | 56.9*
CCCCn1c(SCC(=O)Nc2nnc(C(C)C)s2)nc2c1c(=O)n(C)c(=O)n2C | -14.8 | -15.7 | -19.1 | 8.3 | -1.3 | / | /
O=C(Nc1ccccc1)Nc1ccccc1Br | 13.6 | -1.4 | -11.5 | 26.1 | 5.0 | / | /
Nc1ncnc(Sc2ccc(Cl)cc2)c1[N+](=O)[O-] | 6.5 | 10.1 | 0.3 | 29.1 | 0.0 | / | /
O=C1c2cccc3cccc(c23)C(=O)N1c1nccs1 | -0.6 | -2.9 | -17.4 | 29.5 | -1.4 | / | /
CSc1nc2ccc(NS(=O)(=O)c3ccccc3F)cc2s1 | -16.2 | -1.3 | -14.7 | 25.1 | 0.0 | / | /
CCOC(=O)Cn1c(=O)oc2cc(S(=O)(=O)NC3CCCCC3)ccc21 | -0.2 | -5.0 | -14.6 | 6.4 | -0.9 | / | /
COC(=O)C1=C(C)Nc2nc(SCc3ccccc3)[nH]c(=O)c2C1c1cccs1 (configuration not stated) | 5.2 | 33.4* | 19.8 | 33.5 | 0.2 | 17.2 | 34.0*
SMILES | CHO parental Ca | GPR7 antag | OX1R antag-1 | OX1R antag-2 | MPTP inh | GPR7 antag conf | MCHR1 antagonist
CCCOc1ccc(N2C(=O)CC(N3CCN(c4nc5ccccc5s4)CC3)C2=O)cc1 (configuration not stated) | -32.2 | 41.8* | -23.9 | 15.5 | -1.6 | -2.8 | 33.5*
N#Cc1ccc(S(=O)(=O)N2CCCN(c3ccc(C(F)(F)F)cn3)CC2)cc1 | -10.7 | 24.2* | -13.7 | 3.5 | 4.1 | 19.0 | 7.8
COc1ccc(/C=C2\SC(=O)N(CC(=O)Nc3ccc(F)cc3)C2=O)cc1O | 0.3 | 28.6* | 3.3 | 16.3 | 0.3 | 0.5 | 6.1
CCOC(=O)c1ccc(NC(=O)COC)cc1 | -2.0 | -10.5 | -31.4 | 13.5 | -1.3 | / | /
CCCCCOc1ccc(Cn2ccnc2)cc1[N+](=O)[O-] | -7.7 | 21.1* | -22.3 | 10.5 | 6.1 | 37.0* | 48.2*
COc1ccc(S(=O)(=O)N2CCC(C(=O)NCCc3ccc4c(c3)OCO4)CC2)cc1 | -9.8 | 27.7* | -6.8 | 3.2 | 0.2 | 10.5 | 5.9
O=C(CNC(=O)c1cccs1)OCC(=O)c1ccc([N+](=O)[O-])cc1 | -11.2 | -7.3 | 3.6 | 33.7 | -2.5 | / | /
Clc1ccc(CSCCc2ccncc2)cc1 | -11.6 | 22.6* | -7.3 | 29.6 | -0.7 | 9.1 | 25.5*
CN1CCC(CNC(=O)Nc2csc3ccccc23)CC1 | 7.4 | -5.2 | -17.5 | -0.6 | 0.9 | / | /
CCCC(c1nnnn1C1CCCCC1)N1CCN(C2CCCC2)CC1 (configuration not stated) | -21.3 | 22.2* | -20.3 | 4.6 | -0.5 | 22.4 | 16.5
COc1ccc(C2CC(=O)C(C=NCCN3CCOCC3)=C(O)C2)cc1 (configuration not stated) | -14.6 | 23.3* | -14.5 | 2.0 | 0.0 | -1.5 | 5.1
Cc1ccccc1OCCNc1cc(N2CCNCC2)ccc1[N+](=O)[O-] | 19.4 | 30.3* | -2.7 | 19.7 | / | 47.5* | 66.1*
C1=CCC(CN2CCN(C3CCCCCC3)CC2)CC1 (configuration not stated) | -6.9 | 30.1* | 14.0 | 15.8 | 2.6 | 23.3 | 37.8*
CSc1cccc(NC(=O)Nc2nc3c(C)cccc3s2)c1 | 14.3 | 23.2 | 4.4 | 22.0 | 17.4 | 33.1* | 76.0*
Cn1cccc1/C=C1\SC(=O)N(c2ccc(O)cc2)C1=O | -4.8 | 7.9 | -3.2 | 32.6 | 3.5 | / | /
Cc1c(OCC(=O)NCC2CCC(C(=O)NCCCO)CC2)ccc2c(-c3ccccc3)cc(=O)oc12 (configuration not stated) | -13.5 | -10.2 | -22.8 | 16.7 | -1.2 | / | /
CS(=O)(=O)N(CC(=O)N1CCN(Cc2ccc3c(c2)OCO3)CC1)Cc1ccc(Cl)cc1 | -24.0 | 24.8* | -4.1 | 11.1 | -0.7 | 38.4* | 55.9*
COc1ccc(Cn2nnnc2CN2CCC(c3nc4ccccc4s3)CC2)cc1 | -4.3 | 29.4* | -3.9 | 13.5 | -1.7 | 35.5* | 63.9*

Screening results (PubChem)
